{"source": "ChEMBL document CHEMBL1145425", "about": "“Antitumor agents 259. Design, syntheses, and structure-activity relationship study of desmosdumotin C analogs” (2007)", "data": [{"system": "A549", "experiment": "Cytotoxicity against human A549 cells", "assay_type": "functional", "conditions": "read-out: ED50 (the source's name)", "in_short": "(§1)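 Sulforhodamine B growth assay. Lines kept in RPMI-1640 with 25 mM HEPES, 0.25% sodium bicarbonate, 10% FBS and kanamycin. Trypsinized cells seeded at 1500–7500 per well, with compound added from DMSO-diluted stock. After 3 days, attached cells fixed with cold 50% TCA, stained with 0.4% SRB, dye solubilized, absorbance read at 562 nm. ED50 is 50% growth reduction, averaged over at least three independent determinations.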", "units": {"EC50": "µg/mL"}, "values": [{"smiles": "CCCC1=C(OC)C(CCC)(CCC)C(=O)/C(=C(O)\\C=C\\c2ccc(Br)cc2)C1=O", "EC50": 1}, {"smiles": "CCCC1=C(OC)C(CCC)(CCC)C(=O)/C(=C(O)\\C=C\\c2ccccc2)C1=O", "EC50": 1.4}, {"smiles": "CC1(C)C(=O)C(C(=O)/C=C/c2ccccc2)=C(O)C(C)(C)C1=O", "EC50": "> 5"}, {"smiles": "COC1=C(C)C(=O)/C(=C(O)/C=C/c2ccc(Br)cc2)C(=O)C1(C)C", "EC50": 1.4}, {"smiles": "COC1=C(C)C(=O)/C(=C(O)/C=C/c2ccc(OC)cc2)C(=O)C1(C)C", "EC50": 3}, {"smiles": "COC1=C(C)C(=O)/C(=C(O)/C=C/c2ccccc2OC)C(=O)C1(C)C", "EC50": 2.4}]}, {"system": "A-431", "experiment": "Cytotoxicity against human A431 cells", "assay_type": "functional", "conditions": "read-out: ED50 (the source's name)", "in_short": "as §1", "units": {"EC50": "µg/mL"}, "values": [{"smiles": "CCCC1=C(OC)C(CCC)(CCC)C(=O)/C(=C(O)\\C=C\\c2ccc(Br)cc2)C1=O", "EC50": 1.2}, {"smiles": "CCCC1=C(OC)C(CCC)(CCC)C(=O)/C(=C(O)\\C=C\\c2ccccc2)C1=O", "EC50": 1.9}, {"smiles": "CC1(C)C(=O)C(C(=O)/C=C/c2ccccc2)=C(O)C(C)(C)C1=O", "EC50": 10.5}, {"smiles": "COC1=C(C)C(=O)/C(=C(O)/C=C/c2ccc(Br)cc2)C(=O)C1(C)C", "EC50": 9}, {"smiles": "COC1=C(C)C(=O)/C(=C(O)/C=C/c2ccc(OC)cc2)C(=O)C1(C)C", "EC50": 9.2}, {"smiles": "COC1=C(C)C(=O)/C(=C(O)/C=C/c2ccccc2OC)C(=O)C1(C)C", "EC50": 6.6}]}, {"system": "1A9", "experiment": "Cytotoxicity against human 1A9 cells", "assay_type": "functional", "conditions": "read-out: ED50 (the source's name)", "in_short": "as §1", "units": {"EC50": "µg/mL"}, "values": [{"smiles": "CCCC1=C(OC)C(CCC)(CCC)C(=O)/C(=C(O)\\C=C\\c2ccc(Br)cc2)C1=O", "EC50": 0.9}, {"smiles": "CCCC1=C(OC)C(CCC)(CCC)C(=O)/C(=C(O)\\C=C\\c2ccccc2)C1=O", "EC50": 1.5}, {"smiles": "CC1(C)C(=O)C(C(=O)/C=C/c2ccccc2)=C(O)C(C)(C)C1=O", "EC50": 4.6}, {"smiles": "COC1=C(C)C(=O)/C(=C(O)/C=C/c2ccc(Br)cc2)C(=O)C1(C)C", "EC50": 1.1}, {"smiles": "COC1=C(C)C(=O)/C(=C(O)/C=C/c2ccc(OC)cc2)C(=O)C1(C)C", "EC50": 2.8}, {"smiles": "COC1=C(C)C(=O)/C(=C(O)/C=C/c2ccccc2OC)C(=O)C1(C)C", "EC50": 2.5}]}, {"system": "HCT-8", "experiment": "Cytotoxicity against human HCT8 cells", "assay_type": "functional", "conditions": "read-out: ED50 (the source's name)", "in_short": "as §1", "units": {"EC50": "µg/mL"}, "values": [{"smiles": "CCCC1=C(OC)C(CCC)(CCC)C(=O)/C(=C(O)\\C=C\\c2ccc(Br)cc2)C1=O", "EC50": 1.3}, {"smiles": "CCCC1=C(OC)C(CCC)(CCC)C(=O)/C(=C(O)\\C=C\\c2ccccc2)C1=O", "EC50": 1.4}, {"smiles": "CC1(C)C(=O)C(C(=O)/C=C/c2ccccc2)=C(O)C(C)(C)C1=O", "EC50": 5}, {"smiles": "COC1=C(C)C(=O)/C(=C(O)/C=C/c2ccc(Br)cc2)C(=O)C1(C)C", "EC50": 7.4}, {"smiles": "COC1=C(C)C(=O)/C(=C(O)/C=C/c2ccc(OC)cc2)C(=O)C1(C)C", "EC50": 5.6}, {"smiles": "COC1=C(C)C(=O)/C(=C(O)/C=C/c2ccccc2OC)C(=O)C1(C)C", "EC50": 4.1}]}, {"system": "PC-3", "experiment": "Cytotoxicity against human PC3 cells", "assay_type": "functional", "conditions": "read-out: ED50 (the source's name)", "in_short": "as §1", "units": {"EC50": "µg/mL"}, "values": [{"smiles": "CCCC1=C(OC)C(CCC)(CCC)C(=O)/C(=C(O)\\C=C\\c2ccc(Br)cc2)C1=O", "EC50": 2.3}, {"smiles": "CCCC1=C(OC)C(CCC)(CCC)C(=O)/C(=C(O)\\C=C\\c2ccccc2)C1=O", "EC50": 3.3}, {"smiles": "CC1(C)C(=O)C(C(=O)/C=C/c2ccccc2)=C(O)C(C)(C)C1=O", "EC50": 11.1}, {"smiles": "COC1=C(C)C(=O)/C(=C(O)/C=C/c2ccc(Br)cc2)C(=O)C1(C)C", "EC50": 17.7}, {"smiles": "COC1=C(C)C(=O)/C(=C(O)/C=C/c2ccc(OC)cc2)C(=O)C1(C)C", "EC50": 18.2}, {"smiles": "COC1=C(C)C(=O)/C(=C(O)/C=C/c2ccccc2OC)C(=O)C1(C)C", "EC50": 15.6}]}, {"system": "KB", "experiment": "Cytotoxicity against human KB cells", "assay_type": "functional", "conditions": "read-out: ED50 (the source's name)", "in_short": "as §1", "units": {"EC50": "µg/mL"}, "values": [{"smiles": "CCCC1=C(OC)C(CCC)(CCC)C(=O)/C(=C(O)\\C=C\\c2ccc(Br)cc2)C1=O", "EC50": 0.9}, {"smiles": "CCCC1=C(OC)C(CCC)(CCC)C(=O)/C(=C(O)\\C=C\\c2ccccc2)C1=O", "EC50": 0.6}, {"smiles": "CC1(C)C(=O)C(C(=O)/C=C/c2ccccc2)=C(O)C(C)(C)C1=O", "EC50": 7.3}, {"smiles": "COC1=C(C)C(=O)/C(=C(O)/C=C/c2ccc(Br)cc2)C(=O)C1(C)C", "EC50": 1.7}, {"smiles": "COC1=C(C)C(=O)/C(=C(O)/C=C/c2ccc(OC)cc2)C(=O)C1(C)C", "EC50": 3.6}, {"smiles": "COC1=C(C)C(=O)/C(=C(O)/C=C/c2ccccc2OC)C(=O)C1(C)C", "EC50": 3.3}]}, {"system": "KB", "experiment": "Cytotoxicity against human vincristine-resistant KB cells", "assay_type": "functional", "conditions": "read-out: ED50 (the source's name)", "in_short": "as §1", "units": {"EC50": "µg/mL"}, "values": [{"smiles": "CCCC1=C(OC)C(CCC)(CCC)C(=O)/C(=C(O)\\C=C\\c2ccc(Br)cc2)C1=O", "EC50": 0.9}, {"smiles": "CCCC1=C(OC)C(CCC)(CCC)C(=O)/C(=C(O)\\C=C\\c2ccccc2)C1=O", "EC50": 0.8}, {"smiles": "CC1(C)C(=O)C(C(=O)/C=C/c2ccccc2)=C(O)C(C)(C)C1=O", "EC50": 3.8}, {"smiles": "COC1=C(C)C(=O)/C(=C(O)/C=C/c2ccc(Br)cc2)C(=O)C1(C)C", "EC50": 1.9}, {"smiles": "COC1=C(C)C(=O)/C(=C(O)/C=C/c2ccc(OC)cc2)C(=O)C1(C)C", "EC50": 2.9}, {"smiles": "COC1=C(C)C(=O)/C(=C(O)/C=C/c2ccccc2OC)C(=O)C1(C)C", "EC50": 2.8}]}, {"system": "HUVEC", "experiment": "Cytotoxicity against HUVEC", "assay_type": "functional", "conditions": "Homo sapiens, read-out: ED50 (the source's name)", "in_short": "(§2)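 HUVEC seeded at 1.5×10^3 per well in EGM-2; after 24 h (day zero) compound added in EGM-2 at 2× the desired concentration. Day-zero plate stained with crystal violet. Remaining plates kept 72 h at 37 °C, then stained with 0.5% crystal violet in 20% MeOH. Dye eluted with 1:1 EtOH:0.1 M sodium citrate and read at 540 nm. Run per the NCI Angiogenesis Resource Center protocol.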", "units": {"EC50": "µg/mL"}, "values": [{"smiles": "CC1(C)C(=O)C(C(=O)/C=C/c2ccccc2)=C(O)C(C)(C)C1=O", "EC50": 2}, {"smiles": "COC1=C(C)C(=O)/C(=C(O)/C=C/c2ccc(Br)cc2)C(=O)C1(C)C", "EC50": 3.6}, {"smiles": "COC1=C(C)C(=O)/C(=C(O)/C=C/c2ccc(OC)cc2)C(=O)C1(C)C", "EC50": 2.5}, {"smiles": "COC1=C(C)C(=O)/C(=C(O)/C=C/c2ccccc2OC)C(=O)C1(C)C", "EC50": 1.7}]}, {"system": "HUVEC", "experiment": "Antiangiogenesis activity against HUVEC", "assay_type": "functional", "conditions": "Homo sapiens, read-out: ED50 (the source's name)", "in_short": "as §2", "units": {"EC50": "µg/mL"}, "values": [{"smiles": "CC1(C)C(=O)C(C(=O)/C=C/c2ccccc2)=C(O)C(C)(C)C1=O", "EC50": "< 4"}, {"smiles": "COC1=C(C)C(=O)/C(=C(O)/C=C/c2ccc(Br)cc2)C(=O)C1(C)C", "EC50": "< 4"}, {"smiles": "COC1=C(C)C(=O)/C(=C(O)/C=C/c2ccc(OC)cc2)C(=O)C1(C)C", "EC50": "< 4"}, {"smiles": "COC1=C(C)C(=O)/C(=C(O)/C=C/c2ccccc2OC)C(=O)C1(C)C", "EC50": "< 4"}]}]}
